Structures can show the parent of a compound that is named as a salt.
Legend:
Format in all cases: functional, organism-based
Plasmodium falciparum [1] = assay: Growth inhibition after 72 hrs of Plasmodium falciparum 3D7 by HRPII ELISA; settings: 3D7, 72 h
Procedure, shortened: (§1)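 Ring-stage cultures (≥70% rings) diluted to 0.5% parasitemia, 2% hematocrit, in RPMI with Albumax I or 10% human serum. Incubated 72 h at 37°C under 5% O2/5% CO2/90% N2 in plates predosed in duplicate with twofold dilutions (chloroquine 3.8–242 nM, quinine 10.8–346 nM, mefloquine 1.1–37.7 nM). Plates were then frozen and thawed. Lysate was assayed by HRPII capture ELISA (IgM capture, HRP detector), A450. IC50/IC90 were derived by nonlinear fitting.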

Plasmodium falciparum [2] = assay: Growth inhibition after 72 hrs of Plasmodium falciparum D6 by SYBR green I assay; settings: D6, 72 h
Procedure, shortened: (§2)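 Cultures were set up as for the ELISA arm: 0.5% parasitemia, 2% hematocrit, 72 h at 37°C, 5% O2/5% CO2/90% N2, twofold drug dilutions in duplicate. Plates were frozen at −80°C and thawed 2 h. 100 μl culture was mixed with an equal volume of SYBR green I in lysis buffer (Tris 20 mM pH 7.5, EDTA, saponin, Triton X-100), then held 1 h at RT. Fluorescence was read at 485/535 nm, with an uninfected-RBC background control. IC50/IC90 were derived by nonlinear fitting.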

Plasmodium falciparum [3] = assay: Growth inhibition after 72 hrs of Plasmodium falciparum D6 by HRPII ELISA; settings: D6, 72 h; procedure, shortened: as §1
Plasmodium falciparum [4] = assay: Growth inhibition after 72 hrs of Plasmodium falciparum W2 by SYBR green I assay; settings: W2, 72 h; procedure, shortened: as §2
Plasmodium falciparum [5] = assay: Growth inhibition after 72 hrs of Plasmodium falciparum W2 by HRPII ELISA; settings: W2, 72 h; procedure, shortened: as §1
Plasmodium falciparum [6] = assay: Growth inhibition after 72 hrs of Plasmodium falciparum 3D7 by SYBR green assay; settings: 3D7, 72 h; procedure, shortened: as §2

Structure (SMILES) | IC50 (Plasmodium falciparum [1]) [nM] | IC90 (Plasmodium falciparum [1]) [nM] | IC50 (Plasmodium falciparum [2]) [nM] | IC90 (Plasmodium falciparum [2]) [nM] | IC50 (Plasmodium falciparum [3]) [nM] | IC90 (Plasmodium falciparum [3]) [nM] | IC50 (Plasmodium falciparum [4]) [nM] | IC90 (Plasmodium falciparum [4]; read-out: IC90) [nM] | IC50 (Plasmodium falciparum [5]) [nM] | IC90 (Plasmodium falciparum [5]) [nM] | IC50 (Plasmodium falciparum [6]) [nM] | IC90 (Plasmodium falciparum [6]) [nM] | IC90 (Plasmodium falciparum [4]) [nM]
C=CC1CN2CC[C@H]1C[C@H]2[C@H](O)c1ccnc2ccc(OC)cc12 (single isomer, unassigned) [QUININE HYDROCHLORIDE] | 5.9 | 42.6 | 6.6 | 12.4 | 6.7 | 13.2 | 22.2 | 116 | 15.1 | 128 | 6.9 | 63.7 | 
CCN(CC)CCCC(C)Nc1ccnc2cc(Cl)ccc12 (configuration not stated) [CHLOROQUINE PHOSPHATE] |  | 33.2 |  | 16.1 |  | 15.8 |  |  |  | 129 |  | 26.4 | 125
O[C@@H](c1cc(C(F)(F)F)nc2c(C(F)(F)F)cccc12)[C@H]1CCCCN1 [MEFLOQUINE HYDROCHLORIDE] | 8.4 | 25.6 | 6.4 | 23.3 |  |  |  | 12.2 | 1.9 | 8 | 9.4 | 29.8 | 

From ChEMBL document CHEMBL1146201, “Comparison of a SYBR green I-based assay with a histidine-rich protein II enzyme-linked immunosorbent assay for in vitro antimalarial drug efficacy testing and application to clinical isolates” (Antimicrob Agents Chemother, 2007)
